Source: ChEMBL document CHEMBL4622889, “Antineurodegenerative Labdane Diterpenoid Glycosides from the Twigs of Pinus koraiensis” (J Nat Prod, 2020)

Tests used:
[1] = tested on: C6; assay: Neuroprotective activity in rat C6 cells assessed as NGF secretion at 20 uM incubated for 24 hrs by ELISA relative to control; assay type: functional
How it was run: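 Compounds applied to C6 glioma cells at 20 μM for 24 h; NGF released into the conditioned medium quantified by ELISA and given as percent of untreated control (100%). 6-Shogaol served as positive control. Means ± SD of three independent experiments.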

[2] = Cytotoxicity against rat C6 cells assessed as cell viability at 20 uM by MTT assay relative to control; assay type: cell-based; details: read-out: Activity
How it was run: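 C6 cells exposed to 20 μM of each compound; viability read by MTT and expressed as percent. Means ± SD of three independent experiments.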

[3] = tested on: BV-2; assay: Antineuroinflammatory activity against mouse BV2 cells assessed as inhibition of LPS-induced NO production incubated for 24 hrs by Griess assay; assay type: functional, cell-based; details: BV-2, 24 h
How it was run: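 BV2 microglia activated with LPS; NO production measured across compound concentrations, IC50 taken as the concentration (μM) giving 50% inhibition of NO production. Means ± SD of three independent experiments.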

[4] = Cytotoxicity against mouse BV2 cells assessed as cell viability at 20 uM by MTT assay relative to control; assay type: cell-based, BV-2; details: read-out: Activity
How it was run: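 BV2 cells treated with 20 μM of each compound; viability determined by MTT and expressed as percent. Means ± SD of three independent experiments.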

| Compound | Activity [1] [%] | viability at 20 µM [2] [%] | IC50 [3] [µM] | viability at 20 µM [4] [%] |
| --- | --- | --- | --- | --- |
| C=C1CC[C@@H]2[C@](C)(CCC[C@]2(O)C(=O)O[C@@H]2O[C@H](CO)[C@@H](O)[C@H](O)[C@H]2O)[C@H]1CCC1=CCOC1=O | 98.6 | 76 | 51.6 | 80.7 |
| C=C1C[C@H](O)[C@@H]2[C@](C)(CCC[C@]2(C)C(=O)O[C@@H]2O[C@H](CO)[C@@H](O)[C@H](O)[C@H]2O)[C@H]1CCC1=CCOC1=O | 128.7 | 101 | 35.7 | 99.7 |
| C=C1CC[C@@H]2[C@](C)(CC[C@@H](O)[C@]2(C)C(=O)O[C@@H]2O[C@H](CO)[C@@H](O)[C@H](O)[C@H]2O)[C@H]1CCC1=CCOC1=O | 106.6 | 92.8 | 24.1 | 77.5 |
| C=C1CC[C@@H]2[C@](C)(CC[C@H](O)[C@]2(C)C(=O)O[C@@H]2O[C@H](CO)[C@@H](O)[C@H](O)[C@H]2O)[C@H]1CCC1=CCOC1=O | 134.7 | 98.3 | 68.8 | 91.3 |
| C[C@]12CCC[C@](C)(C(=O)O[C@@H]3O[C@H](CO)[C@@H](O)[C@H](O)[C@H]3O)[C@@H]1CC[C@@](C)(O)[C@@H]2CCC1=CCOC1=O | 84.5 | 111 | 402 | 70.4 |
| C=C1CC[C@@H]2[C@](C)(CCC[C@]2(C)C(=O)O[C@@H]2O[C@H](CO)[C@@H](O)[C@H](O)[C@H]2O)[C@H]1CC/C(=C/CO)CO | 105.4 | 86.5 | 152 | 133 |
| C=C1CC[C@@H]2[C@](C)(CCC[C@]2(C)C(=O)O[C@@H]2O[C@H](CO)[C@@H](O)[C@H](O)[C@H]2O)[C@H]1CC/C(=C\CO)CO | 162.3 | 104 | 65.4 | 135 |
| C=C1CC[C@@H]2[C@](C)(CCC[C@]2(C)C(=O)O[C@@H]2O[C@H](CO)[C@@H](O)[C@H](O)[C@H]2O)[C@H]1CCC1=CCOC1=O | 142.4 | 101 | 65.8 | 92.1 |
| C=C1CC[C@@H]2[C@](C)(CCC[C@]2(C)C(=O)O[C@@H]2O[C@H](CO)[C@@H](O)[C@H](O)[C@H]2O)[C@H]1CCC1=CC(=O)OC1 | 162.7 | 105 | 54.1 | 107 |
| C[C@]12CCC[C@](C)(C(=O)O[C@@H]3O[C@H](CO)[C@@H](O)[C@H](O)[C@H]3O)[C@@H]1CC=C(CO)[C@@H]2CCC1=CCOC1=O | 119.4 | 102 | 93.2 | 87.7 |
| C[C@]12CCC[C@](C)(C(=O)O[C@@H]3O[C@H](CO)[C@@H](O)[C@H](O)[C@H]3O)[C@@H]1CC[C@](C)(O)[C@@H]2CCC1=CCOC1=O | 106.1 | 94.2 | 49.2 | 89.6 |
| CNC(=N)NCCC[C@H](N)C(=O)O [TILARGININE] | – | – | 28.8 | 99.2 |
